Measured values published in ChEMBL document CHEMBL3352171, “Synthesis and biological evaluation of andrographolide analogues as anti-cancer agents” (Eur J Med Chem, 2014).

Assay: Induction of glutathione reactivity in pH 7.4 PBS buffer assessed as compound formation at 10 mM Andrographolide-14a-O iodoacetate and 10 mM GSH at 50 degC incubated for 8 hrs under argon atmosphere by reverse phase HPLC method
Assay type: physicochemical
Details: pH 7.4, 8 h, 10000 µM
Procedure, shortened: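 Ethanolic compound and GSH added to PBS, final 10 mM each with buffer at 2 mM, heated at 50 °C for 8 h.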

Drug metabolism: metabolite_detected
Structure (SMILES): C=C1CC[C@@H]2[C@](C)(CO)[C@H](O)CC[C@@]2(C)[C@@H]1CC(SC[C@H](NC(=O)CC[C@H](N)C(=O)O)C(=O)NCC(=O)O)C1=CCOC1=O (single isomer, unassigned; diastereomer 1)
